We go through 35 compounds from ChEMBL document CHEMBL4041513, “In silico identification, design and synthesis of novel piperazine-based antiviral agents targeting the hepatitis C virus helicase” (Eur J Med Chem, 2017).

Where only a bound is given, the exact number is not on record here.

The nature of data set [1]: Cytotoxicity against human HuH5.2 cells assessed as reduction in cell viability after 72 hrs by MTS assay. It counts as cell-based, Huh-5-2. The procedure, abridged:
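Huh 5-2 cells carrying the genotype 1b I389luc-ubi-neo/NS3-3'/5.1 replicon were seeded at 6 500 cells/well in medium without Geneticin one day ahead. Compounds (DMSO stock) were added as 1:5 four-step or 1:2 eight-step dilutions for 72 h at 37 °C.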
For orientation: Tetrazolium dyes change colour on reduction, which living cells bring about.

Data set [2] relates to Hepatitis C virus. Kind of data set: Antiviral activity against HCV genotype 1b infected in human HuH5.2 cells with persistent I389luc-ubi-neo/NS3-3'/5.1 replicon after 72 hrs by luciferase reporter gene assay. Particulars: Huh-5-2, 72 h. In kind it is functional, cell-based, Hepacivirus hominis. The procedure, abridged: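 Huh 5-2 cells carrying the genotype 1b I389luc-ubi-neo/NS3-3'/5.1 replicon were seeded at 6 500 cells/well in Geneticin-free DMEM/10% FCS and left overnight. Compounds from DMSO stocks were added in a four-step 1-to-5 series for the first screen or an eight-step 1-to-2 series for dose-response curves, then 72 h at 37 °C. Luciferase luminescence after lysis, as % of untreated controls, gave EC50; mean of ≥2 experiments.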
On the technique in general: A replicon is a self-replicating genome or part of one, used to study replication in cells.

A short description of data set [3]: Selectivity index, ratio of CC50 for human HuH5.2 cells to EC50 for HCV genotype 1b infected in human HuH5.2 cells with persistent I389luc-ubi-neo/NS3-3'/5.1 replicon.

The term CC50 denotes the concentration that lowers cell viability or growth by half. The term EC50 denotes the concentration needed to bring the measured effect to its halfway point. Higher therefore signals a less potent agent. As a reminder, the EC90 is the concentration at which the effect reaches the 90% level. A higher EC90 goes with weaker potency. For `O=C(NCCCN1CCN(CCCNC(=O)c2ccc(Cl)cc2)CC1)c1ccc(Cl)cc1`, in data set [1], the CC50 at 72 h is more than 209 µM. For the same compound, in data set [2], the EC50 was more than 209 µM and the EC90 was more than 209 µM.
As to `O=S(=O)(NCCCN1CCN(CCCNS(=O)(=O)c2ccccc2Cl)CC1)c1ccccc1Cl`, the CC50 at 72 h in data set [1] was more than 182 µM.
With `O=S(=O)(NCCCN1CCN(CCCNS(=O)(=O)c2ccccc2)CC1)c1ccccc1`, the CC50 at 72 h in data set [1] was more than 104 µM. This compound also came in with an EC50 in data set [2] of 58.3 µM. In data set [3], the “Ratio CC50/EC50” value was more than 1.8.
Taken in the same sequence, the figures for `CC(C)(C)c1ccc(S(=O)(=O)NCCCN2CCN(CCCNS(=O)(=O)c3ccccc3)CC2)cc1` were 20.5 µM, 3.74 µM and 5.5.
Turning to `O=S(=O)(NCCN1CCN(CCNS(=O)(=O)c2ccccc2)CC1)c1ccccc1`, the CC50 at 72 h in data set [1] was more than 110 µM. This compound came in with an EC50 in data set [2] of more than 110 µM.
For the compound `COc1ccc(-c2ccc(/C=N/NC(=O)COc3cc(C)ccc3C)o2)cc1Cl`, the CC50 at 72 h in data set [1] was more than 121 µM. Moreover, in data set [2], the EC50 stood at 26.4 µM and the EC90 is more than 121 µM. Further, the “Ratio CC50/EC50” value in data set [3] was more than 4.5.
Turning to `Cc1ccc(C(=O)C2=C(O)C(=O)N(Cc3ccco3)C2c2cccc(Cl)c2)o1` (configuration not stated), in data set [1], the half-maximal cytotoxic concentration (CC50) at 72 h is more than 126 µM. Further, the EC50 in data set [2] was found to be 30.6 µM. The “Ratio CC50/EC50” value in data set [3] was more than 4.1.
Turning to `COc1ccc(S(=O)(=O)NCCC(=O)N2CCN(C(=O)CCNS(=O)(=O)c3ccc(OC)cc3)CC2)cc1`, the CC50 at 72 h in data set [1] is more than 87.9 µM.
Take `O=C(CCNS(=O)(=O)c1ccccc1)N1CCN(CCCNS(=O)(=O)c2ccccc2)CC1`: in data set [1], the CC50 at 72 h was more than 202 µM. Further, in data set [2], the EC50 is more than 202 µM and the EC90 is more than 202 µM.
For the compound `Cc1ccc(S(=O)(=O)NCCCN2CCN(C(=O)CCNS(=O)(=O)c3ccc(C)cc3)CC2)cc1`, in data set [1], the CC50 at 72 h is more than 191 µM. Besides, in data set [2], the EC50 worked out at 64.3 µM and it took 173 µM to reach the 90% level (EC90). Further, the “Ratio CC50/EC50” value in data set [3] is reported as more than 3.
Take `O=C(CCNS(=O)(=O)c1ccc2ccccc2c1)N1CCN(C(=O)CCNS(=O)(=O)c2ccc3ccccc3c2)CC1`: the CC50 at 72 h in data set [1] was 40.8 µM. The same compound returned an EC50 in data set [2] of 12 µM. The “Ratio CC50/EC50” value in data set [3] stood at 3.4.
Take `CCC[C@H](NC(=O)[C@@H]1[C@H]2CCC[C@H]2CN1C(=O)[C@@H](NC(=O)[C@@H](NC(=O)c1cnccn1)C1CCCCC1)C(C)(C)C)C(=O)C(=O)NC1CC1`: the Ratio CC50/EC50 in data set [3] was 58.8.
With `Cc1ccc(S(=O)(=O)NCCCN2CCN(CCCNS(=O)(=O)c3ccccc3)CC2)cc1`, in data set [1], the CC50 at 72 h turned out to be 138 µM. In data set [2], this compound displayed an EC50 of 26.3 µM. The “Ratio CC50/EC50” value in data set [3] was determined as 5.3.
Turning to `O=S(=O)(NCCCN1CCN(CCCNS(=O)(=O)c2cccs2)CC1)c1cccs1`, the 50% cytotoxic concentration (CC50) at 72 h in data set [1] was more than 203 µM. Further, in data set [2], the response was half-maximal at 62 µM (EC50) and it took 156 µM to reach the 90% level (EC90). Further, the “Ratio CC50/EC50” value in data set [3] is more than 3.3.
On the same counts, the results for `O=S(=O)(NCCCN1CCN(CCCNS(=O)(=O)c2ccc(Cl)cc2)CC1)c1ccccc1` are 81.5 µM, 19.9 µM, more than 64 µM and 4.1.
As for `O=c1nc2n(-c3cccc(Br)c3)c3ccccc3cc-2c(=O)[nH]1`, the cytotoxic concentration (CC50) at 72 h in data set [1] is more than 136 µM. Moreover, the EC50 in data set [2] was determined as 81.7 µM. Further, the “Ratio CC50/EC50” value in data set [3] is given as more than 1.6.
For `COc1ccc(OC)c(S(=O)(=O)NCCCN2CCN(CCCNS(=O)(=O)c3cc(OC)ccc3OC)CC2)c1`, the CC50 at 72 h in data set [1] is more than 83.2 µM. Further, in data set [2], the EC50 is more than 83.2 µM and the EC90 is more than 83.2 µM.
For `CC(C)Oc1ccc(/C=N/N=C2/NC(=O)C(CC(=O)O)S2)cc1` (configuration not stated), the CC50 at 72 h in data set [1] was more than 149 µM. In data set [2], this compound had a concentration giving a half-maximal response (EC50) of 127 µM. Besides, the “Ratio CC50/EC50” value in data set [3] is on record as more than 1.1.
In the case of `Cc1ccc(S(=O)(=O)NCCCN2CCN(CCCNS(=O)(=O)c3ccc(C)cc3)CC2)cc1`, the CC50 at 72 h in data set [1] is more than 197 µM. Also, a half-maximal effect in data set [2] (EC50) was put at 19.2 µM. Moreover, the “Ratio CC50/EC50” value in data set [3] is listed as more than 10.3.
As to `Cc1ccc(S(=O)(=O)NCCN2CCN(CCNS(=O)(=O)c3ccc(C)cc3)CC2)cc1`, in data set [1], the CC50 at 72 h is more than 104 µM. In data set [2], this compound returned an EC50 of more than 104 µM and an EC90 of more than 104 µM.
Regarding `O=S(=O)(NCCCN1CCN(CCNS(=O)(=O)c2ccc(Cl)cc2)CC1)c1ccc(Cl)cc1`, in data set [1], the CC50 at 72 h was 32.3 µM. In data set [2], this compound showed an EC50 of 6.59 µM. The “Ratio CC50/EC50” value in data set [3] came out at 4.9.
On to `O=S(=O)(NCCCN1CCN(CCCNS(=O)(=O)c2cccnc2)CC1)c1cccnc1`, for which the CC50 at 72 h in data set [1] is more than 207 µM. For the same compound, in data set [2], the EC50 was more than 207 µM and the EC90 is more than 207 µM.
In the case of `Cc1ccc2nc(N3C(=O)C(O)=C(C(=O)c4cc5ccccc5o4)C3c3cccc(Oc4ccccc4)c3)sc2c1` (configuration not stated), the CC50 at 72 h in data set [1] is more than 89.5 µM. In data set [2], the EC50 was found to be 41.8 µM and the EC90 is more than 89.5 µM. For the same compound, in data set [3], the “Ratio CC50/EC50” value is recorded as more than 2.1.
In the case of `CC(CC(=O)O)CC(=O)Nc1cccnc1` (configuration not stated), the CC50 at 72 h in data set [1] was more than 225 µM. In data set [2], this compound came in with an EC50 of more than 225 µM and an EC90 of more than 225 µM.
On to `Cc1ccc(S(=O)(=O)NCCCN2CCN(CCCNS(=O)(=O)c3ccc(-c4ccccc4)cc3)CC2)cc1`, for which the CC50 at 72 h in data set [1] stood at 6.55 µM. For the same compound, in data set [2], a half-maximal response (EC50) required 1.98 µM. For the same compound, the “Ratio CC50/EC50” value in data set [3] is recorded as 3.3.
On the same counts, the results for `Cc1ccc2nc(N3C(=O)C(O)=C(C(=O)c4cc5ccccc5o4)C3c3cccc(O)c3)sc2c1` (configuration not stated) are more than 104 µM, 35.8 µM and more than 2.8.
Taken in the same sequence, the figures for `O=S(=O)(NCCCN1CCN(CCCNS(=O)(=O)c2ccc(-c3ccccc3)cc2)CC1)c1ccc(Cl)cc1` were 4.43 µM, 2.12 µM and 2.1.
Turning to `COc1ccc(S(=O)(=O)NCCN2CCN(CCNS(=O)(=O)c3ccc(OC)c(OC)c3)CC2)cc1OC`, the CC50 at 72 h in data set [1] was more than 87.3 µM. In data set [2], this compound registered an EC50 of 85.8 µM and an EC90 of more than 87.3 µM. For the same compound, in data set [3], the “Ratio CC50/EC50” value was more than 1.
In the case of `COc1ccc(OC)c(S(=O)(=O)NCCN2CCN(CCNS(=O)(=O)c3cc(OC)ccc3OC)CC2)c1`, the CC50 at 72 h in data set [1] was more than 87.3 µM. In addition, the EC50 in data set [2] was more than 87.3 µM.
Consider `COc1ccc(S(=O)(=O)NCCC(=O)N2CCN(C(=O)CCNS(=O)(=O)c3ccc(OC)c(OC)c3)CC2)cc1OC`, for which, in data set [1], the CC50 at 72 h was more than 159 µM. In data set [2], this compound came in with an EC50 of more than 159 µM and an EC90 of more than 159 µM.
As to `COc1ccc(OC)c(S(=O)(=O)NCCC(=O)N2CCN(C(=O)CCNS(=O)(=O)c3cc(OC)ccc3OC)CC2)c1`, the CC50 at 72 h in data set [1] is more than 79.5 µM. In data set [2], this compound came in with an EC50 of more than 79.5 µM.
As to `CC(=O)c1ccc(NC(=O)CSc2nnc(NC(=O)CCc3ccccc3)s2)cc1`, the CC50 at 72 h in data set [1] is more than 113 µM. Besides, in data set [2], the EC50 was more than 113 µM and the EC90 is more than 113 µM.
As for `CC(C)(C)c1ccc(C(=O)Oc2ccc3c(-c4ccccc4C(=O)O)c4ccc(=O)cc-4oc3c2)cc1`, the CC50 at 72 h in data set [1] was more than 102 µM. In data set [2], this compound returned an EC50 of more than 102 µM and an EC90 of more than 102 µM.
Turning to `COc1ccc(S(=O)(=O)NCCCN2CCN(CCCNS(=O)(=O)c3ccc(OC)cc3)CC2)cc1`, in data set [1], the CC50 at 72 h is more than 92.5 µM. In data set [2], this compound yielded an EC50 of more than 92.5 µM and an EC90 of more than 92.5 µM.
As for `COc1ccc(S(=O)(=O)NCCN2CCN(CCNS(=O)(=O)c3ccc(OC)cc3)CC2)cc1`, the CC50 at 72 h in data set [1] was more than 97.5 µM. For the same compound, in data set [2], the half-maximal effective concentration (EC50) was more than 97.5 µM and the EC90 is more than 97.5 µM.
